# Measurements reported in ChEMBL document CHEMBL3621072, “Design, Virtual Screening, and Synthesis of Antagonists of αIIbβ3 as Antiplatelet Agents” (J Med Chem, 2015).
# Target: T1, Integrin alpha-IIb/beta-3 (Homo sapiens, UniProt P05106+P08514)
# Assay: Inhibition of FITC-labeled fibrinogen binding to integrin alpha2bbeta3 closed form in human washed platelets
# How it was run: (§1)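 Suspension of washed human platelets; αIIbβ3 binding of fluorescein isothiocyanate-labeled fibrinogen (FITC-Fg) measured, inhibition by test compound expressed as IC50. Pure enantiomers tested.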
# T1 sequence (P05106 27-788 limits assumed): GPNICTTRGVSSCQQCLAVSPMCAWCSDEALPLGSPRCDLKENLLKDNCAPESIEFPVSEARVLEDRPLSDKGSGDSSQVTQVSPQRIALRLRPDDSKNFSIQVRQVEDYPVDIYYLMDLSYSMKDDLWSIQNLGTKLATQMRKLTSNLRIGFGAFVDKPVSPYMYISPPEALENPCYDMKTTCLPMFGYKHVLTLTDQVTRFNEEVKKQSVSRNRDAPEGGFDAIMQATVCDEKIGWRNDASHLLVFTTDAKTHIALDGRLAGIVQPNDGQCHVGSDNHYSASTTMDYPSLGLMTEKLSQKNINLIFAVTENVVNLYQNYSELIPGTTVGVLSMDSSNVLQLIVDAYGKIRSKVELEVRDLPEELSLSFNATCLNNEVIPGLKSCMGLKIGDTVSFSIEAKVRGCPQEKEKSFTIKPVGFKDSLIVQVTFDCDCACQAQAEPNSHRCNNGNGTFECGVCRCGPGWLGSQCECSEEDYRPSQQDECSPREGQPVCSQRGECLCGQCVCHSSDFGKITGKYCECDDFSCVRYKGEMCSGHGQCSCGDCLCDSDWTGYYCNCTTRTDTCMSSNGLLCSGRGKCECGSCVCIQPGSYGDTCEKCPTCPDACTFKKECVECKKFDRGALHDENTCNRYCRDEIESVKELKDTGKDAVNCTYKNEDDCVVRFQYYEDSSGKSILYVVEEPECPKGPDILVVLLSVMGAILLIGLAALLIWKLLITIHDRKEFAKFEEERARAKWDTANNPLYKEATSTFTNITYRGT
# T1 sequence (P08514 32-887 limits assumed): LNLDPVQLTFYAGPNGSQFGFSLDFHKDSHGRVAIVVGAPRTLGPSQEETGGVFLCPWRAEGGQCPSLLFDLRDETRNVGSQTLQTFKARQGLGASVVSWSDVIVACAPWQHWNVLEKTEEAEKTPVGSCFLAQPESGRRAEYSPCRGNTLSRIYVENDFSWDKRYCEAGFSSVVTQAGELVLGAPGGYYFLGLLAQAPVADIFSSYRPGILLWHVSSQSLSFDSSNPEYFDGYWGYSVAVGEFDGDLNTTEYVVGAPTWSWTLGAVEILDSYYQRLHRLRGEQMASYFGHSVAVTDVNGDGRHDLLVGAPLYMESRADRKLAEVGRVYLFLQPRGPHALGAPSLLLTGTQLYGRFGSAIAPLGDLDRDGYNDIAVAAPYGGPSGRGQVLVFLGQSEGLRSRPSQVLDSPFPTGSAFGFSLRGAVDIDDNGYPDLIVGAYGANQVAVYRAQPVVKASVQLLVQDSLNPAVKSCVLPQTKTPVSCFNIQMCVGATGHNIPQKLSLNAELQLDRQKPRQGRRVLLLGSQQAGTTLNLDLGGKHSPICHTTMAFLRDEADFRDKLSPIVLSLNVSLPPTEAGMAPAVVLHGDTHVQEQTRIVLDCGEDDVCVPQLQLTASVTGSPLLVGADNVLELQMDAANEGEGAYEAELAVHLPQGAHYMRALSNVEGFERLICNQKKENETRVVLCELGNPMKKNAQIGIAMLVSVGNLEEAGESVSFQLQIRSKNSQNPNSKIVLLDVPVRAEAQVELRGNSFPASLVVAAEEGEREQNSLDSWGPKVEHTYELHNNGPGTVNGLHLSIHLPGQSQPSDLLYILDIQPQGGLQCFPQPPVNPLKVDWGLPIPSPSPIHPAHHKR
# T1 sequence (P08514 891-1039 limits assumed): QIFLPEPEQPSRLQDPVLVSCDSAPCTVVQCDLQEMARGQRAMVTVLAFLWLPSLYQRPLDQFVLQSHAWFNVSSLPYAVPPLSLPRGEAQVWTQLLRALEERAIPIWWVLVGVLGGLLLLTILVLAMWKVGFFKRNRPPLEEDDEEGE
row,Compound,IC50 [nM]
1,NCCCC(=O)Nc1ccc2nc(N3CCNCC3)[nH]c(=O)c2c1,2.2
2,NCCC(=O)Nc1ccc2nc(N3CCNCC3)[nH]c(=O)c2c1,5
3,O=C(Nc1ccc2nc(N3CCNCC3)[nH]c(=O)c2c1)C1CCNCC1,3.8

# Target: T1, Integrin alpha-IIb/beta-3
# Assay: Antagonist activity against integrin alpha2bbeta3 in human platelet rich plasma
# How it was run: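 Human platelet-rich plasma, aggregation induced by ADP and followed by Born's light-transmission method. Inhibition of aggregation by the test compound is reported as IC50. Pure enantiomers tested.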
row,Compound,IC50 [nM]
1,CCc1nn2c(=O)cc(N3CCNCC3)nc2s1,13000
2,N=C(N)c1ccc2cc(OC(=O)c3ccc(N=C(N)N)cc3)ccc2c1 [NAFAMOSTAT],12500

# Target: T1, Integrin alpha-IIb/beta-3
# Assay: Inhibition of FITC-labeled fibrinogen binding to integrin alpha2bbeta3 open form in human washed platelets
# How it was run: as §1
row,Compound,IC50 [nM]
1,O=C(CCNC(=O)c1ccc2c(c1)CNCC2)NC[C@@H](NS(=O)(=O)c1ccccc1)C(=O)O,0.96
2,CCCCS(=O)(=O)N[C@H](CNC(=O)CCNC(=O)c1ccc2c(c1)CNCC2)C(=O)O,79
3,O=C(CCNC(=O)c1ccc2c(c1)CNCC2)NC[C@H](NS(=O)(=O)c1ccccc1)C(=O)O,0.22
4,CCCCS(=O)(=O)N[C@@H](CNC(=O)CCNC(=O)c1ccc2c(c1)CNCC2)C(=O)O,62
